Results reported in ChEMBL document CHEMBL1144027, “Synthesis and antimycobacterial evaluation of newer 1-cyclopropyl-1,4-dihydro-6-fluoro-7-(substituted secondary amino)-8-methoxy-5-(sub)-4-oxoquinoline-3-carboxylic acids” (Bioorg Med Chem, 2008).
Values after ≈ are worked out from the molar mass of the structure shown.

The compounds below were run on Mycobacterium tuberculosis (assay: Antimycobacterial activity against multidrug resistant Mycobacterium tuberculosis by agar dilution method).
Format: functional
In short: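 Agar dilution MIC on Middlebrook 7H11 agar with OADC, following the NCCLS-recommended approach, run in duplicate. The MDR clinical isolate was resistant to isoniazid, rifampicin, ethambutol and ofloxacin.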

SMILES	MIC
COc1c(N2CC(C)OC(C)C2)c(F)cc2c(=O)c(C(=O)O)cn(C3CC3)c12 (centres undefined)	3.99 µM (≈ 1.56 µg/mL)
COc1c(N2CCN(C)C(c3ccccc3)C2)c(F)c([N+](=O)[O-])c2c(=O)c(C(=O)O)cn(C3CC3)c12 (centres undefined)	3.14 µM (≈ 1.56 µg/mL)
COc1ccc(CC2C3=C(CCCC3)CCN2c2c(F)c([N+](=O)[O-])c3c(=O)c(C(=O)O)cn(C4CC4)c3c2OC)cc1 (centres undefined)	0.33 µM (≈ 0.191 µg/mL)
COc1c(N2COCC2(C)C)c(F)cc2c(=O)c(C(=O)O)cn(C3CC3)c12	2.07 µM (≈ 0.779 µg/mL)
COc1c(N2CCn3cc(C(=O)O)nc3C2)c(F)c([N+](=O)[O-])c2c(=O)c(C(=O)O)cn(C3CC3)c12	1.6 µM (≈ 0.78 µg/mL)
NNC(=O)c1ccncc1 [ISONIAZID]	45.6 µM (≈ 6.25 µg/mL)
CCN(CC)C(=O)C1CCCN(c2c(F)cc3c(=O)c(C(=O)O)cn(C4CC4)c3c2OC)C1 (centres undefined)	3.39 µM (≈ 1.56 µg/mL)
COc1c(N2CCC3(CC2)OCCO3)c(F)cc2c(=O)c(C(=O)O)cn(C3CC3)c12	1.86 µM (≈ 0.778 µg/mL)
COc1c(N2CC(C)OC(C)C2)c(F)c([N+](=O)[O-])c2c(=O)c(C(=O)O)cn(C3CC3)c12 (centres undefined)	1.79 µM (≈ 0.779 µg/mL)
COc1c(N2CCc3ccccc3C2C(=O)NC(C)(C)C)c(F)c([N+](=O)[O-])c2c(=O)c(C(=O)O)cn(C3CC3)c12 (centres undefined)	2.82 µM (≈ 1.56 µg/mL)
COc1c(N2CCN(Cc3ccc4c(c3)OCO4)CC2)c(F)cc2c(=O)c(C(=O)O)cn(C3CC3)c12	1.57 µM (≈ 0.778 µg/mL)
COc1c(N2CCN(C(=O)C3COc4ccccc4O3)CC2)c(F)c([N+](=O)[O-])c2c(=O)c(C(=O)O)cn(C3CC3)c12 (centres undefined)	2.74 µM (≈ 1.56 µg/mL)
COc1ccc(CC2C3=C(CCCC3)CCN2c2c(F)cc3c(=O)c(C(=O)O)cn(C4CC4)c3c2OC)cc1 (centres undefined)	1.46 µM (≈ 0.778 µg/mL)
COc1c(N2CCN(C(=O)C3COc4ccccc4O3)CC2)c(F)cc2c(=O)c(C(=O)O)cn(C3CC3)c12 (centres undefined)	0.74 µM (≈ 0.387 µg/mL)
COc1ccc(CC2C3=C(CCCC3)CCN2c2c(F)c(N)c3c(=O)c(C(=O)O)cn(C4CC4)c3c2OC)cc1 (centres undefined)	2.85 µM (≈ 1.56 µg/mL)
COc1c(N2COCC2(C)C)c(F)c([N+](=O)[O-])c2c(=O)c(C(=O)O)cn(C3CC3)c12	0.93 µM (≈ 0.392 µg/mL)
COc1c(N2CCC3(CC2)OCCO3)c(F)c([N+](=O)[O-])c2c(=O)c(C(=O)O)cn(C3CC3)c12	0.41 µM (≈ 0.19 µg/mL)
COc1c(N2CCn3cc(C(=O)O)nc3C2)c(F)cc2c(=O)c(C(=O)O)cn(C3CC3)c12	1.76 µM (≈ 0.779 µg/mL)
COc1c(N2CCN(Cc3ccc4c(c3)OCO4)CC2)c(F)c([N+](=O)[O-])c2c(=O)c(C(=O)O)cn(C3CC3)c12	0.35 µM (≈ 0.189 µg/mL)
CCN(CC)C(=O)C1CCCN(c2c(F)c([N+](=O)[O-])c3c(=O)c(C(=O)O)cn(C4CC4)c3c2OC)C1 (centres undefined)	1.55 µM (≈ 0.782 µg/mL)
COc1c(N2CCN(C(c3ccccc3)c3ccc(Cl)cc3)CC2)c(F)c([N+](=O)[O-])c2c(=O)c(C(=O)O)cn(C3CC3)c12 (centres undefined)	1.28 µM (≈ 0.777 µg/mL)
COc1c(N2CCSCC2)c(F)cc2c(=O)c(C(=O)O)cn(C3CC3)c12	2.06 µM (≈ 0.78 µg/mL)
COc1c(N2CCSCC2)c(F)c([N+](=O)[O-])c2c(=O)c(C(=O)O)cn(C3CC3)c12	1.84 µM (≈ 0.779 µg/mL)
COc1c(N2CCNC(C)C2)c(F)cc2c(=O)c(C(=O)O)cn(C3CC3)c12 (centres undefined) [GATIFLOXACIN]	8.34 µM (≈ 3.13 µg/mL)
